Test results: ChEMBL document CHEMBL2375308, “Synthesis and selected immunological properties of substituted quino[3,2-b]benzo[1,4]thiazines” (Eur J Med Chem, 2013)

How the values were obtained:
PBMC [1] = test: Inhibition of LPS-induced TNFalpha production in human PBMC at 25 ug/mL after overnight incubation relative to DMSO-treated control; type: functional
How it was run: (§1)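 Single-donor venous blood diluted 10× in RPMI-1640, 1 mL aliquots, stimulated with LPS (E. coli O111:B4). Compounds added at […]; corresponding DMSO dilutions as controls. Overnight incubation, supernatants frozen at −20 °C, TNF-α measured by biological assay; percentage inhibition versus DMSO control.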

PBMC [2] = test: Inhibition of LPS-induced TNFalpha production in human PBMC at 5 ug/mL after overnight incubation relative to DMSO-treated control; type: functional; how it was run: as §1
PBMC [3] = test: Antiproliferative activity against PHA-stimulated human PBMC at 50 ug/mL after 4 days by MTT assay relative to DMSO-treated control; type: functional
How it was run: (§2)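 PBMC from one donor's heparinized blood, Ficoll gradient isolated, in RPMI-1640 with 10% FCS; 2 × 10⁵ cells/well. PHA added at […]; compounds from DMSO stock (10 mg/mL) diluted in medium; matching DMSO dilutions as control. Four-day culture, proliferation read by MTT colorimetry; percentage inhibition versus control.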

PBMC [4] = test: Antiproliferative activity against PHA-stimulated human PBMC at 10 ug/mL after 4 days by MTT assay relative to DMSO-treated control; type: functional; how it was run: as §2
PBMC [5] = test: Cytotoxicity against human PBMC cells at 10 ug/mL after 24 hrs by MTT assay relative to DMSO-treated control; type: cell-based
How it was run: (§3)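 Ficoll-isolated PBMC ([…]) in supplemented RPMI-1640, 2 × 10⁵/well, cultured 24 h with the preparations at the indicated concentrations; compounds dissolved in DMSO (10 mg/mL stock) and diluted in medium.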

PBMC [6] = test: Cytotoxicity against human PBMC cells at 50 ug/mL after 24 hrs by MTT assay relative to DMSO-treated control; type: cell-based; how it was run: as §3

| SMILES | inhibition at 25 µg/mL (PBMC [1]) [%] | inhibition at 5 µg/mL (PBMC [2]) [%] | Activity (PBMC [3]) [%] | Activity (PBMC [4]) [%] | Activity (PBMC [5]) | Activity (PBMC [6]) |
| --- | --- | --- | --- | --- | --- | --- |
| CSc1ccc2c(c1)Sc1cc3ccccc3nc1N2CCCNC(=O)NCCCl | 1 | 50.7 | 93.7 | 93 | Non-toxic | 92.7% |
| CC(=O)NCCCN1c2ccccc2Sc2cc3ccccc3nc21 | 32.2 | -0.4 | 92.4 | 68.7 | Non-toxic | 91.9% |
| CC(=O)NCCCCN1c2ccccc2Sc2cc3ccccc3nc21 | 20.2 | 0 | 94.3 | 72.7 | Non-toxic | Non-toxic |
| Cc1ccc(S(=O)(=O)NCCCCN2c3ccccc3Sc3cc4ccccc4nc32)cc1 | 12.5 | 15.8 | 2.4 | 3.3 | Non-toxic | Non-toxic |
| CSc1ccc2c(c1)Sc1cc3ccccc3nc1N2CCCNS(=O)(=O)c1ccc(C)cc1 | 20.8 | 72.1 | -46.4 | -5.3 | Non-toxic | Non-toxic |
| CSc1ccc2c(c1)Sc1cc3ccccc3nc1N2CCCNS(C)(=O)=O | 47.5 | 73.7 | 65.4 | 57.3 | Non-toxic | Non-toxic |
| CCOC(=O)NCCCCN1c2ccc(Cl)cc2Sc2cc3ccccc3nc21 | 8.41 | 13.2 | -12 | -0.7 | Non-toxic | Non-toxic |
| CCOC(=O)NCCCN1c2ccc(SC)cc2Sc2cc3ccccc3nc21 | 70.1 | 74.9 | 38.8 | 45.4 | Non-toxic | Non-toxic |
| CSc1ccc2c(c1)Sc1cc3ccccc3nc1N2CCCCNS(=O)(=O)c1ccc(C)cc1 | 37.5 | 70.4 | -34.7 | -5 | Non-toxic | Non-toxic |
| CSc1ccc2c(c1)Sc1cc3ccccc3nc1N2CCN1CCCCC1 | 34.6 | 49.2 | 92 | 93.8 | 18% | 91.7% |
| O=C(NCCCl)NCCCCN1c2ccccc2Sc2cc3ccccc3nc21 | 4.3 | -1.8 | 88.7 | 16.6 | 7.9% | Non-toxic |
| FC(F)(F)c1cccc2c1Sc1cc3ccccc3nc1N2 | -2.6 | 74.9 | 13.6 | 2.3 | 5% | Non-toxic |
| Clc1ccc2c(c1)Sc1cc3ccccc3nc1N2 | 9.6 | 2 | 5.7 | -0.3 | Non-toxic | Non-toxic |
| CSc1ccc2c(c1)Sc1cc3ccccc3nc1N2CCCCNC(C)=O | 60.4 | 46.8 | 42 | 54.7 | Non-toxic | 7.9% |
| O=C(NCCCl)NCCCN1c2ccccc2Sc2cc3ccccc3nc21 | 5 | 14.6 | 77.9 | 11.2 | 8.5% | Non-toxic |
| Brc1cccc2c1Sc1cc3ccccc3nc1N2 | 8.4 | 13.6 | 16.4 | 0.1 | Non-toxic | Non-toxic |
| c1ccc2c(c1)Nc1nc3ccccc3cc1S2 | 16.1 | 25.6 | 14.4 | 7.1 | Non-toxic | Non-toxic |
| CS(=O)(=O)NCCCN1c2ccccc2Sc2cc3ccccc3nc21 | 60.6 | 8.1 | 74.6 | 36.6 | Non-toxic | Non-toxic |
| Fc1ccc2c(c1)Sc1cc3ccccc3nc1N2 |  |  |  | 100 | 50% |  |
